Measured values taken from ChEMBL document CHEMBL5335784, “Discovery of a novel 1,3,4-oxadiazol-2-one-based NLRP3 inhibitor as a pharmacological agent to mitigate cardiac and metabolic complications in an experimental model of diet-induced metaflammation” (Eur J Med Chem, 2023).
Activity calls are given as the source filed them. The calls are words filed in the database; no cut-off is given here.

Legend:
[1] = Effect on IL-1 beta level in standard diet fed Wistar rat serum at 20 mg/kg/day, ip administered for 4 weeks by ELISA; type: toxicity, organism-based; details: in vivo, 672 h
How it was run: (§1)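 Male Wistar rats on HFD or SD for 12 weeks received 20 mg/kg/day i.p. (saline, 2% DMSO, 5% Cremophor-EL) or vehicle for the last 28 days. Circulating IL-1β, TNF-α, BNP and Gal-3 quantified by ELISA in blood collected after sacrifice. n=6–7 per group.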

Rattus norvegicus [2] = assay: Antiinflammatory activity against high fat diet fed-induced metaflammation Wistar rat model assessed as reduction in HFD-induced metabolic alterations by measuring reduction in total cholesterol level in plasma at 20 mg/kg/day, ip administered for 4 weeks; type: functional, organism-based
How it was run: (§2)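 Rats fed HFD or SD for 12 weeks, dosed 20 mg/kg/day i.p. in saline/2% DMSO/5% Cremophor-EL during the final 28 days. Serum obtained after sacrifice by centrifuging blood at 2000 x g, 10 min, 4 °C. Glucose read by glucometer; total, HDL and LDL cholesterol and triglycerides measured with commercial kits. n=6–7 per group.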

Rattus norvegicus [3] = assay: (§3) Inhibition of ischemia/reperfusion-induced NLRP3 inflammasome activation in ischemia/reperfusion-induced myocardial injury and high fat diet fed obese Wistar rat model assessed as decrease in NLRP3 protein expression at 20 mg/kg/day, ip administered for 4 weeks followed by excised heart exposed to global ischemia for 30 mins and reperfusion for 120 mins by immunoblot analysis; type: functional, organism-based
How it was run: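 Left ventricles from Langendorff hearts (30 min global ischemia/120 min reperfusion) of HFD or SD rats dosed 20 mg/kg/day i.p. for the final 28 days. Tissue homogenized in RIPA buffer with protease/phosphatase inhibitors. 50 μg protein run on 8% SDS-PAGE and immunoblotted for NLRP3 (1:500), normalized to β-actin by densitometry; n=4 per group.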

[4] = Cytotoxicity against human THP-1 cells assessed as reduction in cell viability measured after 72 hr by MTT assay; type: toxicity, cell-based; details: read-out: TC50
How it was run: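 Undifferentiated THP-1 cells exposed to 0.1–100 μM compound for 72 h. Viability read by MTT reduction at 570 nm. TC50 from concentration–response; three experiments.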

Rattus norvegicus [5] = assay: Antiinflammatory activity against high fat diet fed-induced metaflammation Wistar rat model assessed as reduction in HFD-induced metabolic alterations by measuring reduction in triglyceride level in plasma at 20 mg/kg/day, ip administered for 4 weeks; type: functional, organism-based; how it was run: as §2
Rattus norvegicus [6] = assay: Antiinflammatory activity against high fat diet fed-induced metaflammation Wistar rat model assessed as reduction in HFD-induced anthropometric alterations by measuring reduction in heart weight at 20 mg/kg/day, ip administered for 4 weeks; type: functional, organism-based
How it was run: (§4)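 Male Wistar rats on high-fat diet (60% kcal fat) or standard diet for 12 weeks; 20 mg/kg/day i.p. or vehicle (saline, 2% DMSO, 5% Cremophor-EL) over the last 28 days. Body weight recorded weekly. After sacrifice, abdominal, epididymal, retroperitoneal and perirenal fat, liver and heart excised and weighed. Cardiac somatic index = heart weight/body weight ×100. n=6–7 per group.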

Rattus norvegicus [7] = assay: Antiinflammatory activity against high fat diet fed-induced metaflammation Wistar rat model assessed as reduction in HFD-induced metabolic alterations by measuring reduction in LDL cholesterol level in plasma at 20 mg/kg/day, ip administered for 4 weeks; type: functional, organism-based; how it was run: as §2
Rattus norvegicus [8] = assay: Cardioprotective activity against ischemia/reperfusion-induced myocardial injury and standard diet fed Wistar rat model assessed as decrease in LDH activity in coronary effluents at 20 mg/kg/day, ip administered for 4 weeks followed by excised heart exposed to global ischemia for 30 mins and reperfusion for 120 mins and measured during first 30 mins of reperfusion by spectrophotometric analysis; type: functional, organism-based
How it was run: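 HFD or SD rats, dosed 20 mg/kg/day i.p. for the final 28 days, anaesthetised with ethyl carbamate (2 g/kg i.p.). Hearts Langendorff-perfused with Krebs–Henseleit buffer (pH 7.4, 37 °C, 12 ml/min); 40 min stabilization, 30 min global no-flow ischemia, 120 min reperfusion. Coronary effluent collected on ice before ischemia and at 10, 20, 30 min reperfusion; LDH activity by McQueen method. n=6–7.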

Rattus norvegicus [9] = assay: as §3, with “inflammation” for “NLRP3 inflammasome activation”, “cardiac IL-1 beta level” for “NLRP3 protein expression”, “ELISA” for “immunoblot analysis”; type: functional, organism-based
How it was run: (§5)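 Male Wistar rats on standard or 60% kcal fat diet for 12 weeks; last 28 days i.p. 20 mg/kg/day in saline with 2% DMSO and 5% Cremophor-EL, or vehicle. Hearts perfused by Langendorff with KH buffer at 12 ml/min, 37°C, then 40 min stabilization, 30 min global no-flow ischemia and 120 min reperfusion. Cytokines measured in LV tissue; n=6–7 per group.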

Rattus norvegicus [10] = assay: Cardioprotective activity against high fat diet fed-induced metaflammation Wistar rat model assessed as reduction in myocardial damage by measuring reduction in plasma Gal-3level at 20 mg/kg/day, ip administered for 4 weeks by ELISA; type: functional, organism-based; how it was run: as §1
Rattus norvegicus [11] = assay: as §3, with “oxidative stress” for “NLRP3 inflammasome activation”, “increase” for “decrease”, “cardiac SOD activity” for “NLRP3 protein expression”, “mins” for “mins by immunoblot analysis”; type: functional, organism-based
How it was run: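 Same rat diet, dosing and ischemia/reperfusion protocol. LV homogenized in 50 mM Tris-HCl pH 8.2 with 1 mM DTPA and centrifuged at 20,000 x g for 20 min. Supernatant mixed with 0.2 mM pyrogallol, autoxidation followed at 420 nm for 3 min. Activity given as % pyrogallol autoxidation relative to sham; 1 U inhibits the rate by 50%.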

Rattus norvegicus [12] = assay: Antiinflammatory activity against high fat diet fed-induced metaflammation Wistar rat model assessed as reduction in HFD-induced anthropometric alterations by measuring reduction in retroperitoneal fat deposition at 20 mg/kg/day, ip administered for 4 weeks; type: functional, organism-based; how it was run: as §4
[13] = Effect on LDH level in standard diet fed Wistar rat plasma at 20 mg/kg/day, ip administered for 4 weeks; type: toxicity, organism-based; details: in vivo, 672 h
[14] = Effect on TNF-alpha level in standard diet fed Wistar rat serum at 20 mg/kg/day, ip administered for 4 weeks by ELISA; type: toxicity, organism-based; details: in vivo, 672 h; how it was run: as §1
Rattus norvegicus [15] = assay: Antiinflammatory activity against high fat diet fed-induced metaflammation Wistar rat model assessed as reduction in serum IL-1 beta level at 20 mg/kg/day, ip administered for 4 weeks by ELISA; type: functional, organism-based; how it was run: as §1
[16] = Effect on left ventricular end diastolic pressure in high diet fed obese Wistar rat model at 20 mg/kg/day, ip administered for 4 weeks (reference value: 6+/-0.2 mm Hg); type: toxicity, organism-based; details: in vivo, 672 h
Rattus norvegicus [17] = assay: Antiinflammatory activity against high fat diet fed-induced metaflammation Wistar rat model assessed as reduction in HFD-induced anthropometric alterations by measuring reduction in epididymal fat deposition at 20 mg/kg/day, ip administered for 4 weeks; type: functional, organism-based; how it was run: as §4
[18] = Effect on developed LVP recovery in standard diet fed Wistar rat model at 20 mg/kg/day, ip administered for 4 weeks (reference value: 69 +/-4 mmHg); type: toxicity, organism-based; details: in vivo, 672 h
Rattus norvegicus [19] = assay: Antiinflammatory activity against high fat diet fed-induced metaflammation Wistar rat model assessed as reduction in serum TNF-alpha level at 20 mg/kg/day, ip administered for 4 weeks by ELISA; type: functional, organism-based; how it was run: as §1
Rattus norvegicus [20] = assay: (§6) Inhibition of ischemia/reperfusion-induced inflammation in ischemia/reperfusion-induced myocardial injury and standard diet fed Wistar rat model assessed as decrease in cardiac IL-1 beta level at 20 mg/kg/day, ip administered for 4 weeks followed by excised heart exposed to global ischemia for 30 mins and reperfusion for 120 mins by ELISA; type: functional, organism-based; how it was run: as §5
Rattus norvegicus [21] = assay: Cardioprotective activity against myocardial ischemia/reperfusion injury-induced contractile impairment and high fat diet fed obese Wistar rat model assessed as left ventricular end diastolic pressure at 20 mg/kg/day, ip administered for 4 weeks followed by excised heart exposed to global ischemia for 30 mins and reperfusion for 120 mins and measured at the end of reperfusion (reference value: 27 +/-1 mmHg); type: functional
Rattus norvegicus [22] = assay: as §6, with “TNF-alpha” for “IL-1 beta”; type: functional, organism-based; how it was run: as §5

SMILES: CCOC(=O)Cn1nc(Cc2ccccc2Cl)oc1=O
- Activity [1]: Non-Toxic
- Activity (Rattus norvegicus [2]): Active
- inhibition (Rattus norvegicus [3]): Active
- CC50 at 72 h [4]: 76.5 µM
- Activity (Rattus norvegicus [5]): Active
- Activity (Rattus norvegicus [6]): Active
- Activity (Rattus norvegicus [7]): Active
- Activity (Rattus norvegicus [8]): Active
- inhibition (Rattus norvegicus [9]): Active
- Activity (Rattus norvegicus [10]): Active
- inhibition (Rattus norvegicus [11]): Active
- Activity (Rattus norvegicus [12]): Active
- Activity [13]: Non-Toxic
- Activity [14]: Non-Toxic
- Activity (Rattus norvegicus [15]): Active
- Activity [16]: 4 mmHg
- Activity (Rattus norvegicus [17]): Active
- Activity [18]: 65 mmHg
- Activity (Rattus norvegicus [19]): Active
- inhibition (Rattus norvegicus [20]): Active
- Activity (Rattus norvegicus [21]): 18 mmHg
- inhibition (Rattus norvegicus [22]): Active
